Reference: ChEMBL document CHEMBL4342528, “Discovery of a First-in-Class Protein Arginine Methyltransferase 6 (PRMT6) Covalent Inhibitor” (J Med Chem, 2020)
The source made the active and inactive calls. No cut-off for these calls is given here.

Tests used:
[1] = target: T1, Protein arginine N-methyltransferase 6 (Homo sapiens, UniProt Q96LA8); assay: Inhibition of human PRMT6 using [3H]SAM as donor and [3H]methylated biotin-labeled peptide as substrate by scintillation proximity assay
Outline: (§1)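 Compound titrated into the reaction; 1 h enzyme–compound preincubation stated for PRMT6. Methylated peptide captured on streptavidin/scintillant-coated plates and counted (cpm). IC50 from concentration–response, triplicate, mean ± SD.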
Target sequence in this assay (Q96LA8 whole entry): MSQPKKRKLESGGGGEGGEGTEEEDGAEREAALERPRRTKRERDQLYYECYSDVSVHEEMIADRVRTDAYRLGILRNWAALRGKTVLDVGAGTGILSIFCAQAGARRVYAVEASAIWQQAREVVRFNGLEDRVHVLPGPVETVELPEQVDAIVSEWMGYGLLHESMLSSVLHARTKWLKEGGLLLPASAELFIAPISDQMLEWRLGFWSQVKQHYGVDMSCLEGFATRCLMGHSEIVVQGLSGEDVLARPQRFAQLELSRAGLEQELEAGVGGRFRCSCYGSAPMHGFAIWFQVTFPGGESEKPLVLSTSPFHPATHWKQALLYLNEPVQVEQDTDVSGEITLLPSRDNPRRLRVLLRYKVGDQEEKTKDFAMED

[2] = target: Histone-lysine N-methyltransferase, H3 lysine-79 specific (Homo sapiens) (UniProt Q8TEK3); assay: Inhibition of DOT1L (unknown origin) at 10 uM using [3H-SAM] and nucleosome as substrate incubated for 1 hr by scintillation proximity assay
Outline: (§2)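 Panel of 33 methyltransferases (22 PKMTs, 3 DNMTs, 8 PRMTs), each tested at 10 and 50 μM compound. Activity was read as ³H-methyl transfer from ³H-SAM in a radiometric assay done as previously described.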

HEK-293T = assay: Toxicity in HEK293T cells assessed as reduction in cell viability up to 20 uM incubated for 3 days by CCK8 assay; assay type: cell-based; details: human, 72 h
Outline: (§3)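 Cells seeded 1×10^4 per well in triplicate, treated after 24 h with serial dilutions from 20 μM for 3 days; CCK-8 (WST-8) added, 4 h at 37 °C, absorbance at 450 nm; mean ± SD of three replicate experiments.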

[3] = target: T2, Histone-arginine methyltransferase CARM1 (Homo sapiens) (UniProt Q86X55); assay: Inhibition of PRMT4 (unknown origin) assessed as reduction in incorporation of [3H]-labeled methyl group into biotinylated substrate using [3H-SAM] at 10 uM incubated for 1 hr by scintillation proximity assay; outline: as §2
T2 sequence (whole entry): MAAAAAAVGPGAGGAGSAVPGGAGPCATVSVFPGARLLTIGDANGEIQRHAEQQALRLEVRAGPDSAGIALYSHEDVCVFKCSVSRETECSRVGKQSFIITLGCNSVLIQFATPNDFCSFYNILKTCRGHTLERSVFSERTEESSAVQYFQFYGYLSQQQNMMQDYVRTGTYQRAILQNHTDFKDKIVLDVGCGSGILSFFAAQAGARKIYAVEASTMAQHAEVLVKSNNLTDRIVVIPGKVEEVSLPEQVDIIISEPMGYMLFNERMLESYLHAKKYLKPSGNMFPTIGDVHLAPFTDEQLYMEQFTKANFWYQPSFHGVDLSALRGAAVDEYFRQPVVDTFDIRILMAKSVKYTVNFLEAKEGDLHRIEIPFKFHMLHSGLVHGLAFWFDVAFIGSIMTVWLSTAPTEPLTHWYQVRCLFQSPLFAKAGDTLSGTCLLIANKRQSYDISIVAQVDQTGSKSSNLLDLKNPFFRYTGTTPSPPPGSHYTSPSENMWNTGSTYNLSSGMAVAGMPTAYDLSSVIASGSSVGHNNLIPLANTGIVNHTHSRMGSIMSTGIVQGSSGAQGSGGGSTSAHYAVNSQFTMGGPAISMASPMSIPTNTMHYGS

[4] = target: Histone-lysine N-methyltransferase SUV39H1 (Homo sapiens) (UniProt O43463); assay: Inhibition of SUV39H1 (unknown origin) assessed as reduction in incorporation of [3H]-labeled methyl group into biotinylated substrate using [3H-SAM] at 50 uM incubated for 1 hr by scintillation proximity assay relative to control; outline: as §2
[5] = target: Protein arginine N-methyltransferase 8 (Homo sapiens, UniProt Q9NR22); assay: Inhibition of PRMT8 (unknown origin) assessed as reduction in incorporation of [3H]-labeled methyl group into biotinylated substrate using [3H-SAM] at 10 uM incubated for 1 hr by scintillation proximity assay; outline: as §2
[6] = target: Histone-lysine N-methyltransferase SMYD3 (Homo sapiens) (UniProt Q9H7B4); assay: Inhibition of SMYD3 (unknown origin) assessed as reduction in incorporation of [3H]-labeled methyl group into biotinylated substrate using [3H-SAM] at 10 uM incubated for 1 hr by scintillation proximity assay; outline: as §2
[7] = target: Histone-lysine N-methyltransferase KMT5B (Homo sapiens) (UniProt Q4FZB7); assay: Inhibition of SUV420H1 (unknown origin) assessed as reduction in incorporation of [3H]-labeled methyl group into biotinylated substrate using [3H-SAM] at 10 uM incubated for 1 hr by scintillation proximity assay
[8] = target: Histone-lysine N-methyltransferase NSD2 (Homo sapiens) (UniProt O96028); assay: Inhibition of NSD2 (unknown origin) at 10 uM using [3H-SAM] and nucleosome as substrate incubated for 1 hr by scintillation proximity assay; outline: as §2
[9] = target: Histone-lysine N-methyltransferase 2A (Homo sapiens) (UniProt Q03164); assay: Inhibition of MLL1 (unknown origin) assessed as reduction in incorporation of [3H]-labeled methyl group into biotinylated substrate using [3H-SAM] at 10 uM incubated for 1 hr by scintillation proximity assay; outline: as §2
[10] = target: T2, Histone-arginine methyltransferase CARM1 (Homo sapiens); assay: Covalent binding affinity to human PRMT4 assessed as covalent adduct. formation at 300 uM pre-incubated for 1 hr by mass spectrometry
Outline: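 PRMT protein at 15 μM was incubated 1 h at room temperature with a 20-fold molar excess of inhibitor (300 μM). The reaction was quenched with 0.1% aqueous TFA, separated by HPLC (5–95% acetonitrile in water) and analysed by ESI time-of-flight LC/MS for protein–ligand adduct mass.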

[11] = target: Histone-lysine N-methyltransferase SETD2 (Homo sapiens) (UniProt Q9BYW2); assay: Inhibition of SETD2 (unknown origin) assessed as reduction in incorporation of [3H]-labeled methyl group into biotinylated substrate using [3H-SAM] at 10 uM incubated for 1 hr by scintillation proximity assay; outline: as §2
[12] = target: T1, Protein arginine N-methyltransferase 6; assay: Inhibition of human PRMT6 pre-incubated for 1 to 30 mins using [3H]SAM as donor and [3H]methylated biotin-labeled peptide as substrate by scintillation proximity assay
[13] = target: Histone-lysine N-methyltransferase 2C (Homo sapiens) (UniProt Q8NEZ4); assay: Inhibition of MLL3 (unknown origin) assessed as reduction in incorporation of [3H]-labeled methyl group into biotinylated substrate using [3H-SAM] at 10 uM incubated for 1 hr by scintillation proximity assay; outline: as §2
Homo sapiens = organism: Homo sapiens; assay: Selectivity index, ratio of IC50 for human PRMT1 to IC50 for human PRMT6
[14] = target: T2, Histone-arginine methyltransferase CARM1 (Homo sapiens); assay: Inhibition of PRMT4 (unknown origin) assessed as reduction in incorporation of [3H]-labeled methyl group into biotinylated substrate using [3H-SAM] at 50 uM incubated for 1 hr by scintillation proximity assay relative to control; outline: as §2
PNT2 = assay: Toxicity in human PNT2 cells assessed as reduction in cell viability up to 20 uM incubated for 3 days by CCK8 assay; assay type: cell-based; details: pnt2, 72 h; outline: as §3
[15] = target: T3, Histone-arginine methyltransferase CARM1 (Homo sapiens, UniProt Q86X55); assay: Inhibition of human PRMT4 using [3H]SAM as donor and [3H]methylated biotin-labeled peptide as substrate by scintillation proximity assay; outline: as §1
T3 sequence (Q86X55 whole entry): T2 sequence (whole entry)

[16] = target: Protein arginine N-methyltransferase 5 (Homo sapiens) (UniProt O14744); assay: Inhibition of PRMT5 (unknown origin) assessed as reduction in incorporation of [3H]-labeled methyl group into biotinylated substrate using [3H-SAM] at 10 uM incubated for 1 hr by scintillation proximity assay; outline: as §2

Histone-lysine N-methyltransferase 2A (Homo sapiens), sequence (Q03164 1-2718 limits assumed): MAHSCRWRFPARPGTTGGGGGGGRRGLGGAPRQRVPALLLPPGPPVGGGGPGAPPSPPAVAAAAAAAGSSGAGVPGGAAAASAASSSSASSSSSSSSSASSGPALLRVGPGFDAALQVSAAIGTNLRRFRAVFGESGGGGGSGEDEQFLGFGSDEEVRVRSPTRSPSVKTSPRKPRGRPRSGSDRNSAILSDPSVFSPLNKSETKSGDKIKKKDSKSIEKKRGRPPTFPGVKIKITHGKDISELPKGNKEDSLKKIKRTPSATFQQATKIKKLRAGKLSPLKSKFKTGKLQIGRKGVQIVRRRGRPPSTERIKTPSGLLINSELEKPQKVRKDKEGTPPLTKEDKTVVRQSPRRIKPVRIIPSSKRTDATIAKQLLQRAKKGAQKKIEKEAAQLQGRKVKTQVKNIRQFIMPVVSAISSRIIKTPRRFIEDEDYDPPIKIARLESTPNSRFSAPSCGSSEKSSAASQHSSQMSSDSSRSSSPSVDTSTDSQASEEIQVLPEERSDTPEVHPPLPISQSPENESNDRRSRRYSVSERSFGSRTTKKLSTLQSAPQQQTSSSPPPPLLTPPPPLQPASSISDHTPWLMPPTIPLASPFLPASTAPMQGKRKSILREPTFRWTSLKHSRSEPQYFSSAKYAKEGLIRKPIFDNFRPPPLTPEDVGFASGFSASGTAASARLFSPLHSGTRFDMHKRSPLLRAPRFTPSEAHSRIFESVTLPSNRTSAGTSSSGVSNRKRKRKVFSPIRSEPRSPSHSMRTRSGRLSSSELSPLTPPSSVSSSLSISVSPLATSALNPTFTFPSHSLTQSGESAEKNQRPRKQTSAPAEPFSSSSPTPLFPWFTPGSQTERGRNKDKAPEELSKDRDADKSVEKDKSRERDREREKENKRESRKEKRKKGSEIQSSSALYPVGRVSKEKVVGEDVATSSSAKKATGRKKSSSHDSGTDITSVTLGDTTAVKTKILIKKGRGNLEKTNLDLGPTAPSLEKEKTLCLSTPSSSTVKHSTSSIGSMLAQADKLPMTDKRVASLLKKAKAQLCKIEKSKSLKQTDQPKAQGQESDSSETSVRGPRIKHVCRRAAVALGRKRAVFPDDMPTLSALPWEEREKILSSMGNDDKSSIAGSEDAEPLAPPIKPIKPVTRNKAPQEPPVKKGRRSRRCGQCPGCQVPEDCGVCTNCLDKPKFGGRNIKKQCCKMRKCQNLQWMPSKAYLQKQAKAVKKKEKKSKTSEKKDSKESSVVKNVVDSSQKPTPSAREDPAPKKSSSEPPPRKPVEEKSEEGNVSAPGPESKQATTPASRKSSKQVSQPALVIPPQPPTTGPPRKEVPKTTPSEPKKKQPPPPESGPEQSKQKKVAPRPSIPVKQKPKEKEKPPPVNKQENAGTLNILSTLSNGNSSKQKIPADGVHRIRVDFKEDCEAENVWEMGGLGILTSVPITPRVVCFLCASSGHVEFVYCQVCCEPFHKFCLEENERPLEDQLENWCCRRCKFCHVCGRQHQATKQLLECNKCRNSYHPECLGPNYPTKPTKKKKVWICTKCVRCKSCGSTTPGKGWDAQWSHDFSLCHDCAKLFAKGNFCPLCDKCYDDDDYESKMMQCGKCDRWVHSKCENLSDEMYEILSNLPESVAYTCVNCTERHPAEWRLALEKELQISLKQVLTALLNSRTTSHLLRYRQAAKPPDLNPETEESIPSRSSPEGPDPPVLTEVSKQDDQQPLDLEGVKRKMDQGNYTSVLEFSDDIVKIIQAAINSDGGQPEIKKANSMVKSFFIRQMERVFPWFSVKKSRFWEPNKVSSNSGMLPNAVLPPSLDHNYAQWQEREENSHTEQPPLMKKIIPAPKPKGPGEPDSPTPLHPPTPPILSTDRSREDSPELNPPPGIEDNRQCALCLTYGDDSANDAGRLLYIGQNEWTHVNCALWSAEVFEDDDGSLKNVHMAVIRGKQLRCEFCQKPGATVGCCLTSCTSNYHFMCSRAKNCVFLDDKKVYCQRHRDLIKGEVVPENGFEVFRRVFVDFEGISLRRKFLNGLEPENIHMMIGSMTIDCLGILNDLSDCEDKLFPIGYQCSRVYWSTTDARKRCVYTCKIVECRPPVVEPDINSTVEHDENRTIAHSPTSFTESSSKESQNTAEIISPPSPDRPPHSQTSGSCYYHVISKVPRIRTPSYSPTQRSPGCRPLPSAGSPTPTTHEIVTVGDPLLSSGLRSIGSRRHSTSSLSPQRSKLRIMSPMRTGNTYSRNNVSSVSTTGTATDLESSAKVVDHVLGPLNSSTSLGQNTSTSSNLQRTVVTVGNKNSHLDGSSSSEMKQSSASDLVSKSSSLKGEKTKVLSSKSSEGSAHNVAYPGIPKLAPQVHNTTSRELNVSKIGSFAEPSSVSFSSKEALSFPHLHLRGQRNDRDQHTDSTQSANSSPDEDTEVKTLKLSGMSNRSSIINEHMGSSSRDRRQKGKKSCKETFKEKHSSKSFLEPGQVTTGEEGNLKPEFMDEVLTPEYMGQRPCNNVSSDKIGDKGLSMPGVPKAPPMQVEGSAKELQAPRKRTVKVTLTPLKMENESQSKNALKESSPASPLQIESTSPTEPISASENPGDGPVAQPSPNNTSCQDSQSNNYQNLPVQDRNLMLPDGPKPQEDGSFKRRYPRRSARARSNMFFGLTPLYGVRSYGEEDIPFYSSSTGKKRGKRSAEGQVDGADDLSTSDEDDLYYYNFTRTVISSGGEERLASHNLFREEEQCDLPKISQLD
Histone-lysine N-methyltransferase 2A (Homo sapiens), sequence (Q03164 2719-3969 limits assumed): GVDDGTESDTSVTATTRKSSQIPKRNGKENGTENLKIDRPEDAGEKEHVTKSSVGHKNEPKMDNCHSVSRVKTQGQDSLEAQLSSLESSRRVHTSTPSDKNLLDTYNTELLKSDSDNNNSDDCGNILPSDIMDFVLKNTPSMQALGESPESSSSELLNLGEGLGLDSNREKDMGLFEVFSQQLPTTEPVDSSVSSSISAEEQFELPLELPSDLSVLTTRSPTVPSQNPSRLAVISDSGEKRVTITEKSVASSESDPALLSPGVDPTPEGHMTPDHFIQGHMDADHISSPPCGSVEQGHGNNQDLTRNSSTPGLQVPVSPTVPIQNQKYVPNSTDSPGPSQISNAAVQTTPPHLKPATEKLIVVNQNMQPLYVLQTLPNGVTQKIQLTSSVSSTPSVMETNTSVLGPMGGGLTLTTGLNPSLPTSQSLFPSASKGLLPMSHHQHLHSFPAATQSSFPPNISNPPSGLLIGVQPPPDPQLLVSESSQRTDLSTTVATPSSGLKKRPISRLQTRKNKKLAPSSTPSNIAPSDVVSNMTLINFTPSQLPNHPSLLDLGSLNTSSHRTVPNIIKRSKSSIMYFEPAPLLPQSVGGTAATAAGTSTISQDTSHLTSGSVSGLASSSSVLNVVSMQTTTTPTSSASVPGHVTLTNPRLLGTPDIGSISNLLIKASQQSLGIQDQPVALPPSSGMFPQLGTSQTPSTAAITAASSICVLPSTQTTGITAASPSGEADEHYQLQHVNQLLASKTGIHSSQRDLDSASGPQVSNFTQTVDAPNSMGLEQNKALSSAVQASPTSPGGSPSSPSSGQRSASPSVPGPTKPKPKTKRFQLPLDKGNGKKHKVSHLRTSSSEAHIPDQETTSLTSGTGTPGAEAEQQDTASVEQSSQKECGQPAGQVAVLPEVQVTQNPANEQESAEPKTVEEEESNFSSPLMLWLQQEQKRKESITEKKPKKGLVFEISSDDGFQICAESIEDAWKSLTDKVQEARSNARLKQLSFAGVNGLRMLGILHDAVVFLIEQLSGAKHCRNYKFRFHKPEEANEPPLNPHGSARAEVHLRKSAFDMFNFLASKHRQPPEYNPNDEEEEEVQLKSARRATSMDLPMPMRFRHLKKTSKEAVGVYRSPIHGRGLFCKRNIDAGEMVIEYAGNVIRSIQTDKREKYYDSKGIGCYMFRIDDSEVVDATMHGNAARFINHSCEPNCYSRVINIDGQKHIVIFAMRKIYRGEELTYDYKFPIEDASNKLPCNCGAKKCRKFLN
Histone-lysine N-methyltransferase SMYD3 (Homo sapiens), sequence (Q9H7B4 whole entry): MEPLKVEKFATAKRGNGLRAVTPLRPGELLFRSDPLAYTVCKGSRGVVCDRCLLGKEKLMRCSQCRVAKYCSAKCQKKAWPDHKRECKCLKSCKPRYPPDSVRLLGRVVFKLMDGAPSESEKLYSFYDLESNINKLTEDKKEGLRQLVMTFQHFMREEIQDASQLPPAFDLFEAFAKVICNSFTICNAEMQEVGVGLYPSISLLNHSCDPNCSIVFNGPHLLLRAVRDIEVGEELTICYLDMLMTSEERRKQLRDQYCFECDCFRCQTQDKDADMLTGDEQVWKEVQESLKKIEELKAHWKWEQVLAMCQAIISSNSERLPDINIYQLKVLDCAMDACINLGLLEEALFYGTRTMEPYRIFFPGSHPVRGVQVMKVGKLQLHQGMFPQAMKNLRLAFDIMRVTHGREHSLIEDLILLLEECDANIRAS

C=CC(=O)Nc1cccc(-c2c[nH]cc2CN(C)CCN)c1
IC50 ([1]; read-out: IC50): 18 nM | IC50 ([1]; read-out: pIC50 (converted)): 15.8 nM | inhibition [2]: inactive | Activity (HEK-293T): Non-Toxic | inhibition [3]: > 90% | inhibition [4]: > 50% | inhibition [5]: > 90% | inhibition [6]: inactive | inhibition [7]: inactive | inhibition [8]: inactive | inhibition [9]: inactive | Activity [10]: inactive | inhibition [11]: inactive | Ki [12]: 16 nM | Kinact [12]: 0.08 min⁻¹ | inhibition [13]: inactive | Ratio IC50 (Homo sapiens): 6 | inhibition [14]: > 50% | Activity (PNT2): Non-Toxic | IC50 [15]: 480 nM | inhibition [16]: inactive
